Test results: ChEMBL document CHEMBL4311979, “Structural isomers of cinnamic hydroxamic acids block HCV replication via different mechanisms” (Eur J Med Chem, 2019)

Columns and labels:
[1] = target: T1, Protein deacetylase HDAC6 (Homo sapiens) (UniProt Q9UBN7); experiment: Inhibition of HDAC6 in human HuH7-luc/neo cells assessed as ratio of alphaTubK40ac content to the content of unmodified alpha-tubulin at 1 uM incubated for 24 hrs by Western blot analysis relative to control; assay type: cell-based
T1 sequence (whole entry): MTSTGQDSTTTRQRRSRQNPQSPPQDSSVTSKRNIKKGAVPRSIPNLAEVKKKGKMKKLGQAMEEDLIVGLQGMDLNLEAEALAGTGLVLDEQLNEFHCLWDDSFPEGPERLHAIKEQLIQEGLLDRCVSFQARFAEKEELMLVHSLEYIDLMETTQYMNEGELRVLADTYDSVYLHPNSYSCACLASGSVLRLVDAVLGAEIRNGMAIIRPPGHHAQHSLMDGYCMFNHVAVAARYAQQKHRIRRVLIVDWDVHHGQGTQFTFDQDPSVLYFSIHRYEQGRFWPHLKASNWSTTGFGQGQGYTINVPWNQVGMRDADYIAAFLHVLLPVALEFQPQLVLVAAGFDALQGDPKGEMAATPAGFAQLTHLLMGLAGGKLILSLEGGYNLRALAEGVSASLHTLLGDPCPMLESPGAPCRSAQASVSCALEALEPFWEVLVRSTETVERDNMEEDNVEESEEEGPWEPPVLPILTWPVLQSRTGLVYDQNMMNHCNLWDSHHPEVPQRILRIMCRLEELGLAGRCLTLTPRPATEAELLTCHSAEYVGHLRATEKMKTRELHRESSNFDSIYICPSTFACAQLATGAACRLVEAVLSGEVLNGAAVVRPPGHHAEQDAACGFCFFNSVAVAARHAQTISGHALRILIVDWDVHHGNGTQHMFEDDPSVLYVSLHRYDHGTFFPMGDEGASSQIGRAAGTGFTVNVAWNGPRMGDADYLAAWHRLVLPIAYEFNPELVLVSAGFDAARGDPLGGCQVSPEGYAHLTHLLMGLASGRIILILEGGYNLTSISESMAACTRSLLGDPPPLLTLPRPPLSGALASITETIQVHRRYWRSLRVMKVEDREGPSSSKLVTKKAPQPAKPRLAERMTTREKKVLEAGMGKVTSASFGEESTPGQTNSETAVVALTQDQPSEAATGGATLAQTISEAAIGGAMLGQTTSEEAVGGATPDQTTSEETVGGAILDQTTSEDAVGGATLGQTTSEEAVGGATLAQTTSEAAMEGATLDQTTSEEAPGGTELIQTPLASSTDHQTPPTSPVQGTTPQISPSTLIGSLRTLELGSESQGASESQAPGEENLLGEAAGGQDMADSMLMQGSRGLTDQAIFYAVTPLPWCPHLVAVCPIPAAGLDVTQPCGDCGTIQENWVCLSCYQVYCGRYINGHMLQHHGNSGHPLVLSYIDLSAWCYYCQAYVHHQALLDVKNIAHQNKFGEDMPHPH
Summary of the method: (§1)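 Huh7-luc/neo cells were dosed after 24 h at 40-50% monolayer and exposed to compound for 24 h at 37 °C in 5% CO2. For α-tubulin and SMC3, cells were PBS-washed and lysed. Histone H3 was acid-extracted: TEB buffer with 0.5% Triton X-100, then 0.2 M HCl overnight at 4 °C, then neutralized. Western blots were blocked in 5% milk/PBST with overnight primary antibody at 4 °C. Values are acetylated/total normalized ratios versus control.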

Hepatitis C virus = experiment: Antiviral activity against HCV infected in human HuH7-luc/neo cells assessed as inhibition of viral replicon propagation incubated for 3 days by luciferase reporter gene assay; assay type: functional, organism-based, Hepacivirus hominis; conditions: 72 h
Summary of the method: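 Huh7-luc/neo cells carrying a full-length HCV replicon with a luciferase gene. Cells were reseeded without G418 and dosed at 30-40% monolayer (48 h) over a range of concentrations. Incubation was 72 h at 37 °C in 5% CO2. Cells were then PBS-washed and lysed, and luciferase chemiluminescence was read. EC50 is the mean and standard deviation of at least four independent experiments.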

[2] = target: T1, Protein deacetylase HDAC6 (Homo sapiens); experiment: Inhibition of HDAC6 in human HuH7-luc/neo cells assessed as ratio of alphaTubK40ac content to the content of unmodified alpha-tubulin at 3 uM incubated for 24 hrs by Western blot analysis relative to control; assay type: cell-based; summary of the method: as §1
[3] = target: T2, Histone deacetylase 8 (Homo sapiens) (UniProt Q9BY41); experiment: Inhibition of HDAC8 in human HuH7-luc/neo cells assessed as ratio of SMC3K105/106ac content to the content of unmodified SMC3 at 3 uM incubated for 24 hrs by Western blot analysis relative to control; assay type: cell-based; summary of the method: as §1
T2 sequence (whole entry): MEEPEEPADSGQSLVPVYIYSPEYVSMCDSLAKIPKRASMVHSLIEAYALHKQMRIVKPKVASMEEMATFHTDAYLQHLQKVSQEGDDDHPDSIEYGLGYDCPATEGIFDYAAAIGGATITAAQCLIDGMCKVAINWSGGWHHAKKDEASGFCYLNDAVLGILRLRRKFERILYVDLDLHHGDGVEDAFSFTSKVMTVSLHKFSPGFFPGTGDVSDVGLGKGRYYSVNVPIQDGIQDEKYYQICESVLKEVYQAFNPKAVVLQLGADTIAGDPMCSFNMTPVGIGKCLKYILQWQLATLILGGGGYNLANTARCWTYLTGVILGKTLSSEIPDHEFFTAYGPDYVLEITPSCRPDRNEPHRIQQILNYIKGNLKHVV

[4] = target: T3, Histone deacetylase 1/2/3 (Homo sapiens) (UniProt Q13547+O15379+Q92769); experiment: Inhibition of HDAC1/2/3 in human HuH7-luc/neo cells assessed as ratio of H3K9/14ac content to the content of unmodified histone H3 at 1 uM incubated for 24 hrs by Western blot analysis relative to control; assay type: cell-based; summary of the method: as §1
[5] = target: T1, Protein deacetylase HDAC6 (Homo sapiens); experiment: Inhibition of HDAC6 in human HuH7-luc/neo cells assessed as ratio of alphaTubK40ac content to the content of unmodified alpha-tubulin at 0.3 uM incubated for 24 hrs by Western blot analysis relative to control; assay type: cell-based; summary of the method: as §1
[6] = target: T3, Histone deacetylase 1/2/3 (Homo sapiens); experiment: Inhibition of HDAC1/2/3 in human HuH7-luc/neo cells assessed as ratio of H3K9/14ac content to the content of unmodified histone H3 at 3 uM incubated for 24 hrs by Western blot analysis relative to control; assay type: cell-based; summary of the method: as §1
[7] = Cytotoxicity against human HuH7 cells assessed as reduction in cell viability incubated for 3 days by MTT assay; assay type: cell-based, Huh-7
Summary of the method: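 Huh7 cells were reseeded and dosed over a range of concentrations after 24 h (30-40% monolayer). Incubation was three days at 37 °C in 5% CO2, and viability was read by MTT. CC50 is the mean and standard deviation of at least six independent experiments.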

[8] = target: T3, Histone deacetylase 1/2/3 (Homo sapiens); experiment: Inhibition of HDAC1/2/3 in human HuH7-luc/neo cells assessed as ratio of H3K9/14ac content to the content of unmodified histone H3 at 0.3 uM incubated for 24 hrs by Western blot analysis relative to control; assay type: cell-based; summary of the method: as §1
[9] = Therapeutic index, ratio of CC50 for human HuH7 cells to EC50 for HCV infected in human HuH7-luc/neo cells; assay type: toxicity, cell-based; conditions: HuH7 cells (CC50) and HCV-infected HuH7-luc/neo cells (EC50)
[10] = target: T2, Histone deacetylase 8 (Homo sapiens); experiment: Inhibition of HDAC8 in human HuH7-luc/neo cells assessed as ratio of SMC3K105/106ac content to the content of unmodified SMC3 at 10 uM incubated for 24 hrs by Western blot analysis relative to control; assay type: cell-based; summary of the method: as §1
[11] = target: T2, Histone deacetylase 8 (Homo sapiens); experiment: Inhibition of HDAC8 in human HuH7-luc/neo cells assessed as ratio of SMC3K105/106ac content to the content of unmodified SMC3 at 0.1 uM incubated for 24 hrs by Western blot analysis relative to control; assay type: cell-based; summary of the method: as §1
[12] = target: T2, Histone deacetylase 8 (Homo sapiens); experiment: Inhibition of HDAC8 in human HuH7-luc/neo cells assessed as ratio of SMC3K105/106ac content to the content of unmodified SMC3 at 1 uM incubated for 24 hrs by Western blot analysis relative to control; assay type: cell-based; summary of the method: as §1
[13] = target: T2, Histone deacetylase 8 (Homo sapiens); experiment: Inhibition of HDAC8 in human HuH7-luc/neo cells assessed as ratio of SMC3K105/106ac content to the content of unmodified SMC3 at 0.3 uM incubated for 24 hrs by Western blot analysis relative to control; assay type: cell-based; summary of the method: as §1

Row | SMILES | fold change (FC) [1] | EC50 (Hepatitis C virus) | fold change (FC) [2] | fold change (FC) [3] | fold change (FC) [4] | fold change (FC) [5] | fold change (FC) [6] | CC50 at 72 h [7] | fold change (FC) [8] | selectivity ratio [9] | fold change (FC) [10] | fold change (FC) [11] | fold change (FC) [12] | fold change (FC) [13]
1 | O=C(/C=C/c1ccc(OCCOc2ccccc2)cc1)NO | 3.73 | 0.063 µM | 6.35 | 0.84 | 11.2 | 0.86 | 15.4 | 5.7 µM | 4.04 | 91 | 1.13 | – | – | –
2 | O=C(/C=C/c1ccccc1OCCc1ccccc1)NO | 0.64 | 0.32 µM | 0.8 | 3.17 | 2.39 | – | 4.34 | 83 µM | – | 260 | 3.78 | 1.84 | 1.98 | 2.03
3 | O=C(/C=C/c1ccc(OCCc2ccccc2)cc1)NO | 0.5 | 0.13 µM | 2.55 | 0.52 | 9 | 0.52 | 9.6 | 16 µM | 4.3 | 120 | 0.41 | – | – | –
4 | O=C(/C=C/c1cccc(OCCOc2ccccc2)c1)NO | 3.33 | 0.11 µM | 7.72 | 0.89 | 7.5 | – | 20.2 | 6 µM | – | 55 | 1.44 | – | – | –
5 | O=C(/C=C/c1ccccc1Oc1ccccc1)NO | 0.74 | 0.4 µM | 1.01 | 2.66 | 0.9 | – | 1.46 | 66 µM | 0.62 | 165 | 3.14 | 1.7 | 2.15 | 2.03
6 | O=C(/C=C/c1cccc(OCc2ccccc2)c1)NO | 7.34 | 0.18 µM | 10.6 | 0.82 | 8.42 | – | 14.1 | 6.6 µM | – | 37 | 0.83 | – | – | –
7 | COc1cccc(/C=C/C(=O)NO)c1 | 2.13 | 0.57 µM | 3.3 | – | 1.45 | – | 1.69 | 17 µM | – | 30 | – | – | – | –
